Calls of active or inactive are those of the source. No cut-off for these calls is given here.
Legend:
[1] = biological target: T1, Cholesteryl ester transfer protein (Homo sapiens, UniProt P11597); test: Inhibition of CETP in human plasma measured every 30 mins for 120 mins by fluorescence method
T1 sequence (P11597 whole entry): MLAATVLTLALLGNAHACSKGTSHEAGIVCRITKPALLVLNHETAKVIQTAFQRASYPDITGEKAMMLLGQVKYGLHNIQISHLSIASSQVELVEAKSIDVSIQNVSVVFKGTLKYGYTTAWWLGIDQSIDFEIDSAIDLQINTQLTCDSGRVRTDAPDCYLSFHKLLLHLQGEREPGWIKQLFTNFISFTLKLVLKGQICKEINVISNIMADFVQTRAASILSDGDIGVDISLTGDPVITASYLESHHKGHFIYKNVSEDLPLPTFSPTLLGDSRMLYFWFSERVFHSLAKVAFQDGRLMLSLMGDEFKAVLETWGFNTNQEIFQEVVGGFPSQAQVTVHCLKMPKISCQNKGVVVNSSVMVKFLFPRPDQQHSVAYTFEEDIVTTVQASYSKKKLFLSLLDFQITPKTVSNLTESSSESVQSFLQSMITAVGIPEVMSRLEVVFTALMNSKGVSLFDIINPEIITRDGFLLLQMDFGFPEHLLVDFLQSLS
How it was run: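 Pooled EDTA plasma from healthy male donors (final 50%) with compound in DMSO (final 1%). The reaction is started with fluorescent donor solution. Activity is the 30–90 min slope. IC50 is fitted to duplicate wells by a logistic equation.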

[2] = 1-Octanol-phosphate buffered saline partition coefficient, log D of compound at […] by tandem mass spectrometry method; assay type: physicochemical
NCI-H295R = test: Toxicty in human NCI-H295R cells assessed as increase in aldosterone levels at 0.1 to 10000 nM after 24 hrs by scintillation proximity assay; assay type: toxicity, cell-based; settings: 10 µM
Rattus norvegicus [3] = test: Toxicity in cannulated Sprague-Dawley rat assessed as increase in mean arterial pressure at 5 mg/kg, iv by blood pressure transducer based method; assay type: organism-based; settings: in vivo
Rattus norvegicus [4] = test: Toxicity in cannulated Sprague-Dawley rat assessed as increase in plasma aldosterone levels at 5 mg/kg, iv by radioimmunoassay; assay type: organism-based; settings: in vivo
[5] = Half life in Sprague-Dawley rat at 1 mg/kg, iv or 3 mg/kg, po by LC-ESI-MS/MS analysis; assay type: ADME, organism-based; settings: in vivo
How it was run: (§1)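 Conscious 7-week-old male Sprague-Dawley rats on standard diet with free water. Dosing is 1 mg/kg iv bolus in N-methylpyrrolidin-2-one/PEG 200, or 3 mg/kg oral suspension in 0.5% aqueous methylcellulose. Blood is sampled at various time points after administration.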

[6] = Clearance in Sprague-Dawley rat plasma at 1 mg/kg, iv or 3 mg/kg, po by LC-ESI-MS/MS analysis; assay type: ADME, organism-based; how it was run: as §1
[7] = Volume of distribution in Sprague-Dawley rat at 1 mg/kg, iv or 3 mg/kg, po by LC-ESI-MS/MS analysis; assay type: ADME, organism-based; settings: in vivo; how it was run: as §1
[8] = AUC (infinity) in Sprague-Dawley rat at 1 mg/kg, iv or 3 mg/kg, po by LC-ESI-MS/MS analysis; assay type: ADME, organism-based; settings: in vivo; how it was run: as §1
[9] = Oral bioavailability in Sprague-Dawley rat at 3 mg/kg by LC-ESI-MS/MS analysis; assay type: ADME, organism-based; settings: in vivo; how it was run: as §1
Cytochrome P450 3A4 [10] = biological target: T2, Cytochrome P450 3A4 (Homo sapiens, UniProt P08684); test: Inhibition of CYP3A4 (unknown origin) in the presence of midozolam; assay type: ADME
Cytochrome P450 3A4 [11] = biological target: T2, Cytochrome P450 3A4; test: Inhibition of CYP3A4 (unknown origin) in the presence of testosterone; assay type: ADME
Cytochrome P450 2D6 = Cytochrome P450 2D6 (Homo sapiens, UniProt P10635); test: Inhibition of CYP2D6 (unknown origin); assay type: ADME
Cytochrome P450 2C9 = Cytochrome P450 2C9 (Homo sapiens, UniProt P11712); test: Inhibition of CYP2C9 (unknown origin); assay type: ADME
Syrian golden hamster [12] = test: Increase in HDL cholesterol level in Syrian hamster plasma at 0.3 and 10 mg/kg, po dosed once daily for 2 weeks and measured 24 hrs post last dose by HPLC size exclusion chromatography method relative to control; assay type: functional, organism-based; settings: Mesocricetus auratus
How it was run: (§2)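 Chow-fed hamsters gavaged once daily in the morning for 2 weeks (0.3, 1, 3, 10 mg/kg; vehicle 10 mL/kg). Blood is drawn from the abdominal vein under isoflurane 24 h post last dose, after a 16 h fast. Lipoprotein cholesterol is measured by Superose 6 HPLC with online enzymatic detection at 580 nm, standardized to control plasma. Mean ± SEM, n=6, Dunnett test.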

Hamster [13] = test: Increase in HDL cholesterol levels in hamster plasma by HPLC size exclusion chromatography method relative to control; assay type: functional; settings: Cricetinae; how it was run: as §2
Syrian golden hamster [14] = test: Reduction in LDL cholesterol level in Syrian hamster plasma at 0.3 and 10 mg/kg, po dosed once daily for 2 weeks and measured 24 hrs post last dose by HPLC size exclusion chromatography method relative to control; assay type: functional, organism-based; settings: Mesocricetus auratus; how it was run: as §2
Syrian golden hamster [15] = test: Reduction in LDL cholesterol level in Syrian hamster plasma at 0.3 and 10 mg/kg, po dosed once daily for 2 weeks and measured 24 hrs post last dose by HPLC size exclusion chromatography method; assay type: functional, organism-based; settings: Mesocricetus auratus; how it was run: as §2
[16] = Drug uptake in Syrian hamster plasma at 10 mg/kg, po dosed once daily for 14 days measured 24 hrs post last dose by LC-MS/MS method; assay type: ADME, organism-based, Mesocricetus auratus; settings: in vivo
How it was run: (§3)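 Chow-fed hamsters dosed orally once daily for 14 days. Blood and ~100 mg adipose, adrenal and liver samples are taken 24 h after the final dose. Tissues are flash-frozen and stored at −80 °C. Total drug concentrations are measured by LC-MS/MS. Mean ± SEM, seven animals per group.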

[17] = Drug uptake in Syrian hamster adipose tissue at 10 mg/kg, po dosed once daily for 14 days measured 24 hrs post last dose by LC-MS/MS method; assay type: ADME, organism-based, Mesocricetus auratus; settings: in vivo; how it was run: as §3
[18] = Drug uptake in Syrian hamster adrenal tissue at 10 mg/kg, po dosed once daily for 14 days measured 24 hrs post last dose by LC-MS/MS method; assay type: ADME, organism-based, Mesocricetus auratus, Adrenal gland; settings: in vivo; how it was run: as §3
[19] = biological target: T3, Cholesteryl ester transfer protein (Homo sapiens) (UniProt P11597); test: Inhibition of CETP activity in human serum at upto 1200 mg/dl serum triglyceride concentration by LC-MS/MS method; settings: in the assay text read “fluorescence method” for “LC-MS/MS method”
T3 sequence (whole entry): T1 sequence (P11597 whole entry)
How it was run: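 Three human serum pools of differing triglyceride level. IC50 values are the mean of two replicates per pool.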

Hamster [20] = test: Ex vivo inhibition of CETP activity in hamster hypertriglyceridemia model treated with 100 mg/kg, iv Triton WR-1339 dosed 5 hrs post compound dose measured every 15 mins for 120 mins by fluorescence method; assay type: functional, organism-based; settings: Cricetinae
How it was run: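 Chow-fed hamsters given a single gavage dose of compound or vehicle. Triton WR-1339 (100 mg/kg) or saline is given iv 5 h later, and plasma is taken 3 h after that. Plasma (final 80%) is mixed with fluorescent donor in 50 mM Tris-HCl pH 7.4, 150 mM NaCl, 2 mM EDTA. Ex/em 485/535 nm, read every 15 min for 120 min at 37 °C. Activity is the 30–90 min slope. Five animals per group.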

Serum [21] = test: Drug uptake in HDL fraction of human serum from human donors with normal triglyceride levels (<150 mg/dL) by LC-MS/MS method; assay type: ADME, cell-free
How it was run: (§4)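 Pooled unfasted human serum (mean TG 122, 347 or 958 mg/dL) spiked with inhibitor to 500 ng/mL, 37 °C, 1 h. NaBr density-gradient ultracentrifugation, 18.5 h at 15 °C. Acetonitrile precipitation, glyburide internal standard, LC-MS/MS in duplicate. Result given as % of total across pools.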

Serum [22] = test: Drug uptake in LDL fraction of human serum from human donors with normal triglyceride levels (<150 mg/dL) by LC-MS/MS method; assay type: ADME, cell-free; how it was run: as §4
Serum [23] = test: Drug uptake in lipoprotein deficient serum fraction of human serum from human donors with normal triglyceride levels (<150 mg/dL) by LC-MS/MS method; assay type: ADME, cell-free; how it was run: as §4
Serum [24] = test: Drug uptake in triglyceride rich lipoprotein fraction of human serum from human donors with normal triglyceride levels (<150 mg/dL) by LC-MS/MS method; assay type: ADME, cell-free; how it was run: as §4
Syrian golden hamster [25] = test: Inhibition of CETP in Syrian hamster blood at 3 and 10 mg/kg, po dosed once daily for 2 weeks and measured 24 hrs post last dose; assay type: functional, organism-based; settings: Mesocricetus auratus
Serum [26] = test: Drug uptake in triglyceride rich lipoprotein fraction of human serum from human donors with triglyceride levels ( 300-500 and >750 mg/dL) by LC-MS/MS method; assay type: ADME, cell-free; how it was run: as §4

T2 sequence (P08684 whole entry): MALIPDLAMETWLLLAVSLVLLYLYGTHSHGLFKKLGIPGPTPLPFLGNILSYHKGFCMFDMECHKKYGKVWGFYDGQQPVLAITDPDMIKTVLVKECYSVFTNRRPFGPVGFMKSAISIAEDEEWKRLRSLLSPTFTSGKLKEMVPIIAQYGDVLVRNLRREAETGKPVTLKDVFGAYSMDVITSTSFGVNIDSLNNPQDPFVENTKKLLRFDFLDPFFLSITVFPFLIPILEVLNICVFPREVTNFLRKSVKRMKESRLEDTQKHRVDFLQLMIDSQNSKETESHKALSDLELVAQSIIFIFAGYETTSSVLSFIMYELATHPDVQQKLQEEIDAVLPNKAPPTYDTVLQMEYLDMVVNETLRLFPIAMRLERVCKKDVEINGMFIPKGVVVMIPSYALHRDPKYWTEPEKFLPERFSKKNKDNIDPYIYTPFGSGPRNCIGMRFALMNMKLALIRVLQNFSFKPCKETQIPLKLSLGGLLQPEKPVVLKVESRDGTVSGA
Sequence of Cytochrome P450 2C9 (P11712 whole entry): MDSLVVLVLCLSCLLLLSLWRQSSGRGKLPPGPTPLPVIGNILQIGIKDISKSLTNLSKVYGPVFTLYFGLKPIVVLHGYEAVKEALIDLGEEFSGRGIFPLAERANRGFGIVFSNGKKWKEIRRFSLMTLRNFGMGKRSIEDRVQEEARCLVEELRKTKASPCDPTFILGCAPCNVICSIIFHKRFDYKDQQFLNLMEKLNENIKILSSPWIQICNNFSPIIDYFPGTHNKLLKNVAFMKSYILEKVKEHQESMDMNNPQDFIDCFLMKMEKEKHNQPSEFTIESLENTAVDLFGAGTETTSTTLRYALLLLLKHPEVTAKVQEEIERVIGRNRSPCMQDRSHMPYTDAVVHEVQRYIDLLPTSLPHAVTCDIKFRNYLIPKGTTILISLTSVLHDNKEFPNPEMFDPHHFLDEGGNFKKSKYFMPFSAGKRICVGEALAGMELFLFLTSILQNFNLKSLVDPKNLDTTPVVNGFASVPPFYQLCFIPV
Sequence of Cytochrome P450 2D6 (P10635 whole entry): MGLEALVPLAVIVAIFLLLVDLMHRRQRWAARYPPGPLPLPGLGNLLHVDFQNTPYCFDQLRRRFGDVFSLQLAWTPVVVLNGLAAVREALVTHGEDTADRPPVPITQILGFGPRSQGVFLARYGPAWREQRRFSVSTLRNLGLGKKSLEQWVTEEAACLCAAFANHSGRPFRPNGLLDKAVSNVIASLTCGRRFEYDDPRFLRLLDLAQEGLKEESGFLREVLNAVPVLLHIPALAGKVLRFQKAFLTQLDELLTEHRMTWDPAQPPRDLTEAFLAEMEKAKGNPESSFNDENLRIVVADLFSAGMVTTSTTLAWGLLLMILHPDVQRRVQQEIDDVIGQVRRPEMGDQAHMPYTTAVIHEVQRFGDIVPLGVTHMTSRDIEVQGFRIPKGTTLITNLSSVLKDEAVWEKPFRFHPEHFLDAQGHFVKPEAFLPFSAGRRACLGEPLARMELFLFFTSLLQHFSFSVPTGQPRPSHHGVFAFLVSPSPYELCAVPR

With `CC[C@@H]1C[C@H](N(Cc2cc(C(F)(F)F)cc(C(F)(F)F)c2)c2ncc(Br)cn2)C[C@H](Cc2ccccc2)N1C(=O)OC(C)C` (racemic) the IC50 [1] was 200 nM.
For `CC[C@@H]1C[C@H](N(Cc2cc(C(F)(F)F)cc(C(F)(F)F)c2)c2ncc(Br)cn2)C[C@H](Cc2ccccc2)N1C(=O)OC(C)(C)C`, the IC50 [1] was 77 nM.
Compound `Cc1cc(C)c2c(c1)[C@@H](N(Cc1cc(C(F)(F)F)cc(C(F)(F)F)c1)c1nnn(C)n1)CCCN2C[C@H]1CC[C@H](C(=O)O)CC1` [EVACETRAPIB] has an IC50 [1] of 110 nM and a logD [2] of 5.7.
Work on `CCNC(=O)N1[C@H](CC)C[C@H](N(Cc2cc(C(F)(F)F)cc(C(F)(F)F)c2)c2ncc(Br)cn2)C[C@@H]1Cc1ccccc1` (racemic) yielded an IC50 [1] of 4800 nM.
With `CCOC(=O)N1c2ccc(C(F)(F)F)cc2[C@@H](N(Cc2cc(C(F)(F)F)cc(C(F)(F)F)c2)C(=O)OC)C[C@H]1CC` [TORCETRAPIB] the logD [2] was > 4, the Activity (NCI-H295R) was “Toxic” and the Activity (Rattus norvegicus [3]) was “Toxic”. For the same compound, the Activity (Rattus norvegicus [4]) was “Toxic”.
For `CC[C@@H]1C[C@H](N(Cc2cc(C(F)(F)F)cc(C(F)(F)F)c2)c2ncc(N3CCOCC3)cn2)C[C@H](CC)N1C(=O)OC(C)C`, the IC50 [1] was 60 nM, the half-life [5] was 4.6 h and the clearance [6] was 10 mL/min/kg. It also gave a Vd [7] of 2.35 L/kg, an AUC(0-inf) [8] of 2.75 µM·h and a bioavailability [9] of 35%. For the same compound, the IC50 (Cytochrome P450 3A4 [10]) was 2200 nM, the IC50 (Cytochrome P450 3A4 [11]) was > 50000 nM and the IC50 (Cytochrome P450 2D6) was > 30000 nM. For the same compound, the IC50 (Cytochrome P450 2C9) was 6600 nM.
Work on `CCCC(=O)N1[C@H](CC)C[C@H](N(Cc2cc(C(F)(F)F)cc(C(F)(F)F)c2)c2ncc(Br)cn2)C[C@@H]1Cc1ccccc1` (racemic) yielded an IC50 [1] of 510 nM.
With `CC[C@@H]1C[C@H](N(Cc2cc(C(F)(F)F)cc(C(F)(F)F)c2)c2ncc(Br)cn2)C[C@H](Cc2ccccc2)N1C(=O)OC(C)(C)C` (racemic) the IC50 [1] was 160 nM.
Compound `CC[C@@H]1C[C@H](N(Cc2cc(C(F)(F)F)cc(C(F)(F)F)c2)c2ncc(N3CCOCC3)cn2)C[C@H](Cc2ccccc2)N1C(=O)OC(C)(C)C` has an IC50 [1] of 60 nM, a half-life [5] of 7.4 h and a clearance [6] of 1.67 mL/min/kg. For the same compound, the Vd [7] was 0.7 L/kg, the AUC(0-inf) [8] was 0.456 µM·h and the bioavailability [9] was 3%. For the same compound, the IC50 (Cytochrome P450 3A4 [10]) was > 50000 nM, the IC50 (Cytochrome P450 3A4 [11]) was > 50000 nM and the IC50 (Cytochrome P450 2D6) was > 50000 nM. For the same compound, the IC50 (Cytochrome P450 2C9) was > 50000 nM.
With `COc1cc(F)c(C(C)C)cc1-c1ccc(C(F)(F)F)cc1CN1C(=O)O[C@H](c2cc(C(F)(F)F)cc(C(F)(F)F)c2)[C@@H]1C` [ANACETRAPIB] the logD [2] was > 5.9, the Activity (Syrian golden hamster [12]) was “Dose-dependent effect” and the Activity (Hamster [13]) was “Dose-dependent effect”. The Activity (Syrian golden hamster [14]) was “Active”, the Activity (Syrian golden hamster [15]) was “Dose-dependent effect” and the Drug uptake [16] was “Not Active”. The Drug uptake [17] was “Active”, the Drug uptake [18] was “Active” and the inhibition [19] was “inactive”. The inhibition (Hamster [20]) was “inactive”, the Drug uptake (Serum [21]) was “Active” and the Drug uptake (Serum [22]) was “Active”. The Drug uptake (Serum [23]) was “Active”, the Drug uptake (Serum [24]) was “Active” and the Activity (NCI-H295R) was “Non-Toxic”. The inhibition (Syrian golden hamster [25]) was “Active” and the Drug uptake (Serum [26]) was “Active”.

From ChEMBL document CHEMBL4028876, “Discovery of a Novel Piperidine-Based Inhibitor of Cholesteryl Ester Transfer Protein (CETP) That Retains Activity in Hypertriglyceridemic Plasma” (J Med Chem, 2017)
